From PubChem BioAssay
An excerpt weighted towards active compounds, which were near 2.5% of everything screened.
ADAM10 inh: inhibits human ADAM10 | 370,000 tested, 0.62% active | AID 720582 | O14672 | inhibition, % at 7 µM | recombinant ADAM10, EDANS/DABCYL FRET peptide cleavage, 3 h;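 active = inhibition above a per-campaign cutoff equal to the mean of compounds falling between control-based bounds plus 3 SD, cut at about 20% in these data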;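 also: 0% = DMSO wells while the 100% control is not disclosed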
proKLK7 act: activates the human kallikrein-7 zymogen. AID 652039. 370,000 tested, 0.9% active. activation, % at 7 µM. purified proKLK7, EDANS-DABCYL substrate fluorescence; 100% is mature enzyme control, 0% vehicle. P49862;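 active = activation above the mean of all tested compounds plus 3 SD, computed per campaign excluding outliers beyond control limits, cut at about 13% in these data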
NR2E3 ag-1: NR2E3 (human) agonism. Q9Y5X4. GST-NR2E3/biotin-RetCOR TR-FRET, 1536-well. inhibition of corepressor binding, % at 4.78 µM. 320,000 tested, 0.12% active. AID 2300;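 active = percent inhibition above the cutoff of mean plus 3 SD of all tested compounds, set per screening campaign, cut at about 20% in these data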;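 also: 0% = DMSO wells and 100% = biotin wells as full block of FRET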
Target sequence (Q9Y5X4 whole entry, looked up): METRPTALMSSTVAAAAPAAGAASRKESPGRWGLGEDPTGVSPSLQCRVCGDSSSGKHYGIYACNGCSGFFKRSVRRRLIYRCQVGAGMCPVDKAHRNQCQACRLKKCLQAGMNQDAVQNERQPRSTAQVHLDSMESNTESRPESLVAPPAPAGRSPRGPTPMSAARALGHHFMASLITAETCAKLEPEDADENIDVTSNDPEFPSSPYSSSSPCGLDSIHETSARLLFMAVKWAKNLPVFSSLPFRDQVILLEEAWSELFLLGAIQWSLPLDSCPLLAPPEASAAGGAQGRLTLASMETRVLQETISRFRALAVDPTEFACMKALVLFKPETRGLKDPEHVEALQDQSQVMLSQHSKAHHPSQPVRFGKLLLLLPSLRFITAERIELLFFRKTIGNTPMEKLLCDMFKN
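Material: NR2E3–RetCOR corepressor complex / Amount: 1.35 nM GST-NR2E3 / Medium: Tris pH 7.5 / Compound: single nominal compound dose of 4.8 µM / Incubation: 5 h at 4 °C / Technique: TR-FRET, Eu(K)-anti-GST donor, streptavidin-D2 acceptor, ex 340, em 617/671 nm / Read-out basis: percent loss of FRET ratio relative to control wells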
NR2E3 ag-2: activates human NR2E3 receptor | Q9Y5X4 | CHO-S Gal4-NCOR/VP16-NR2E3 two-hybrid, luciferase | inhibition of corepressor binding, % at 3.98 µM | 360,000 tested, 0.35% active;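 active = inhibition above the mean of all tested compounds plus 3 SD, cut at about 70% in these data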;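 also: 0% = DMSO with NR2E3 transfected cells and 100% = cells lacking NR2E3 construct; higher means lower luciferase signal from less NR2E3 corepressor binding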
GASC-1 inh: blocks human GASC-1 demethylase activity | Q9H3R0 | GST-JMJD2C(1-420) H3K9me3 demethylation, DELFIA europium | inhibition, % at 2.35 µM | 330,000 tested, 0.069% active;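 active = more than half of a compound's replicate wells show inhibition beyond 50%, single wells judged on their own value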;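 also: signal counts dimethyl H3K9 product captured on neutravidin plate; 0% = median of DMSO wells and 100% = 0.3 times that DMSO median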
ADAM17 inh: ADAM17 inhibition, QFRET primary screen; P78536; recombinant ADAM17, EDANS/DABCYL FRET peptide cleavage; inhibition, % at 6.95 µM; 370,000 tested, 0.83% active; AID 720648;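 active = inhibition above the mean of compounds lying between control limits plus 3 SD, set per campaign, cut at about 8.5% in these data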;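 also: 0% = DMSO-only wells as the low control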
ADAM10 confirm: confirmation of inhibitors of human ADAM10 | shares compounds with ADAM10 inh | 2,100 tested, 1% active | inhibition, % at 6.95 µM | AID 743208 | ADAM10 QFRET peptide cleavage, EDANS fluorescence;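 active = inhibition above about 20% chosen separately for each screening run, limit read from the data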;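 also: 0% = DMSO wells and 100% = marimastat wells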
ADAM17 ctr: ADAM17 inhibition, counter-screen for ADAM10 exosite hits; shares compounds with ADAM10 inh; ADAM17 QFRET peptide cleavage, EDANS fluorescence; inhibition, % at 6.95 µM; 2,100 tested, 0.5% active; AID 743214;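 active = mean triplicate inhibition above the solvent-only control wells' mean plus 3 SD, cut at about 12% in these data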;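 also: 0% = DMSO wells and 100% = marimastat wells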
ADAM10 counter: inhibits human ADAM10 in ADAM17 exosite counter-screen. shares compounds with ADAM17 inh. recombinant ADAM10, EDANS/DABCYL FRET peptide cleavage, 3 h. inhibition, % at 6.95 µM. 2,900 tested, 47% active. AID 743256;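 active = mean inhibition over the triplicate runs exceeds the activity threshold set in the earlier primary screen, cut at about 20% in these data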;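 also: 0% = DMSO wells and 100% = marimastat wells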
ADAM17 confirm: human ADAM17 inhibition, confirmation. shares compounds with ADAM17 inh. recombinant ADAM17, EDANS/DABCYL QFRET peptide cleavage. inhibition, % at 6.95 µM. 2,900 tested, 65% active. AID 743257;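 active = mean inhibition across replicates above the hit cutoff set in the primary screen, cut at about 8.5% in these data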;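 also: 0% = DMSO wells and 100% = marimastat wells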
* = called active by the depositor; . = no result shown.

SMILES	ADAM10 inh	proKLK7 act	NR2E3 ag-1	NR2E3 ag-2	GASC-1 inh	ADAM17 inh	ADAM10 confirm	ADAM17 ctr	ADAM10 counter	ADAM17 confirm
COc1ccc(NS(=O)(=O)c2cc(C(=O)N(C)CCc3ccccn3)ccc2Cl)cc1	-11	0	.	20	.	-2	.	.	.	.
Cc1cc(NC(=O)C2CC(=O)N(c3ccccc3Cl)C2)no1 (stereo not drawn)	7	0	3	-48	4	0	.	.	.	.
O=C(CNc1ccc2c(c1)OCO2)N/N=C\c1ccccc1Cl	0	0	-3	-4	-1	2	.	.	.	.
CN=C1S/C(=C\c2cccc(Cl)c2Cl)C(=O)N1C	-6	0	4	.	0	-2	.	.	.	.
Cc1ccc(NS(=O)(=O)c2ccc(N3CCN(c4ccc(O)cc4)CC3)c([N+](=O)[O-])c2)c(C)c1	20*	1	-2	-16	7	10*	6	-1	32*	19*
O=C(Nc1cccc(Cl)c1)c1cc(S(=O)(=O)NCCc2ccc(Cl)cc2)ccc1F	29*	0	-2	-3	-23	13*	11	4	34*	17*
OC[C@@H]1CN(Cc2ccc(-c3ccccc3)cc2)C[C@H](n2cnc3c(NCc4ccc(F)cc4)ncnc32)O1	23*	0	.	39	.	8.9*	6	4	29*	18*
Cc1cccc(-n2cc(CN(C)Cc3nccn3C)c(-c3cccc(F)c3)n2)c1	24*	0	-1	9	2	11*	3	1	12	10*
O=[N+]([O-])c1ccc(S(=O)(=O)Nc2nc(-c3ccccc3)cs2)cc1	5	0	3	24	-1	1	.	.	.	.
COc1cc(CNc2ncnc3c2ncn3[C@H]2CN(Cc3cccc(C(F)(F)F)c3)C[C@@H](CO)O2)cc(OC)c1OC	23*	0	.	-20	.	9.7*	1	-1	14	10*
COc1ccc(-c2csc3ncnc(Oc4cccc5ccc(C)nc45)c23)cc1	21*	0	0	8	-1	8.9*	6	2	14	8
CC1CCN(CCCNC(=O)CCNC(=O)Cn2cnc3ccccc3c2=O)CC1	9	0	0	-25	0	0	.	.	.	.
O=c1cc(-c2ccc(O)cc2)oc2cc(O)cc(O)c12	-7	0	-2	-39	12	-3	.	.	.	.
CCOc1ccc(-c2csc(/C(C#N)=C\c3ccc(O)c([N+](=O)[O-])c3)n2)cc1	-18	1	4	-39	15	-8	.	.	.	.
Cc1ccc(NC(=O)CN(Cc2ccco2)Cc2ccccc2O)cc1C	28*	0	6	-17	-8	14*	4	1	30*	14*
CC1(c2nnnn2C2CCCCC2)CCCC(=O)N1CCc1ccc(O)cc1 (stereo not drawn)	-1	0	.	.	.	-4	.	.	.	.
C=CCNC(=O)COC(=O)c1ccc(Cl)c(S(=O)(=O)N(Cc2ccccc2)c2ccccc2)c1	22*	0	3	-12	4	12*	2	2	29*	20*
Cc1ccc(C(O)c2ncc(-c3ccc(Cl)cc3)[nH]2)cc1F (stereo not drawn)	5	0	.	46	.	7	.	.	.	.
